In the library only some 6% were active in any assay of this set; here they are far more common.
Pyk2 oligo antag = Pyk2 (human) oligomerization antagonism; Q293 cells, Pyk2 FERM NanoBiT luminescence; stronger effect = lower value; z-score (the deposit names both 25 µM and 10 µM); 99,000 compounds, 0.83% hits; Q14289;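 active = Z-score of -3 or lower, scaled per plate to the spread of control and sample wells; inactive = z-score above -3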;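 note: negative z-score means lost luminescence so less FERM oligomerization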
cytoskel mod = cytoskeleton assembly modification. HUVEC TNFa F-actin phalloidin imaging, high content. inhibition, % at 2 µM. 91,000 compounds, 0.18% hits;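 active = inhibition above the batch mean plus 3 SD and confirmed as a hit by visual image inspection, cut at about 30% in these data, passing the limit was not always enough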
H69AR growth 86K = growth inhibitors of human H69AR lung tumor cells; H69AR lung tumor viability, ATP luminescence, 72 h; stronger effect = lower value; viability, % at 10 µM; 85,000 compounds, 6% hits; AID 598;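 active = viability at or below 40%; inactive = viability above 40%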;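 note: multidrug resistant small cell line overexpressing MRP-1 efflux transporter; 100% = mean luminescence of untreated control wells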
HUVEC prolif 384 = human endothelial cell proliferation inhibition; viability, % at 10 µM (by protocol); HUVEC proliferation, CellTiter-Glo luminescence, 72 h; stronger effect = lower value; 86,000 compounds, 1.1% hits;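 active = viability at or below 30%; inactive = viability above 30%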;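 note: 100% = median luminescence of DMSO-only cell control wells on each plate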
Fibroblast inh = blocks proliferation of human lung fibroblasts. LL 47 human lung fibroblast viability, ATP luminescence; stronger effect = lower value. viability, % at 10 µM. 85,000 compounds, 1.1% hits. AID 719;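 active = viability at or below 50% in the single dose screen; inactive = viability above 50%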;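 note: compound exposure lasted 72 h before the ATP readout; 100% = median luminescence of untreated cell-only wells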
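material = human LL 47 lung fibroblast cells | dosing = compounds added from tenfold dosing solution, 0.1% DMSO final | timing = overnight cell rest, 72 h compound treatment at 37 °C | measured by = CellTiter-Glo luminescence measuring cellular ATP | evaluation = % viability versus median cells-only luminescence | control set = cell-only wells, no compound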
Jurkat tox 60K = cytotoxic compounds reducing Jurkat cell viability. Jurkat E6.1 viability, ATP luminescence, 48 h. inhibition, % at 4 µM. 56,000 compounds, 1.2% hits;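 active = inhibition above the mean inhibition of all tested compounds plus 3 SD, cut at about 28% in these data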
Numbers without * were called inactive; / = no result given.

SMILES	Pyk2 oligo antag	cytoskel mod	H69AR growth 86K	HUVEC prolif 384	Fibroblast inh	Jurkat tox 60K
CC(C)CNC(=O)c1coc(=O)c(Br)c1	0.66	6	0.8*	84	27*	/
CCCn1c2ccccc2c2nnc(SC(CC)C(=O)Nc3cc(C)on3)nc21 (centres undefined)	-2.6	-1	32*	106	110	/
OC(COc1ccc2ccccc2c1Br)Cn1cnc(-c2ccccc2)c1 (centres undefined)	-0.04	/	69	47	102	/
CSc1ccc(CNc2cccc3ccccc23)cc1	-4.3*	-3	/	/	/	/
O=C(NC1CCCCC1)c1noc2c1CCCCC2	0.23	/	96	105	/	-2
Cn1c(SCC(=O)N(C2CCCCC2)C2CCCCC2)nnc1-c1cccs1	-0.61	10	20*	81	75	-14
CCOCc1cn(CC(=O)c2ccc(Cl)cc2)c(C)nc1=N	0.43	0	89	96	102	/
COc1ccc(Cl)cc1NC(=O)C(C)N1CCN(C/C=C/c2ccccc2)CC1 (centres undefined)	-0.05	-5	40*	67	89	/
CC(=O)NCCNC(=O)CCNC(=O)c1ccc(Cl)cc1	-0.05	7	/	/	/	/
Cc1cc(C)n(-c2nnc(C)n2/N=C/c2ccco2)n1	0.81	-1	95	110	100	/
O=C(CN1C(=O)CSC1=O)N1CCc2ccccc2C1	1.4	-4	89	95	99	-6
CCC(CC)c1nnc(NC(=O)c2ccc(N3CCCC3=O)cc2)s1	0.87	-28	91	109	107	/
COc1ccc(NC(=O)/C(Cl)=C(/Cl)S(=O)(=O)Cc2ccc(C)cc2)cn1	0.16	-24	94	5.4*	2.3*	/
c1ccc(N(c2ccccc2)c2nc(N3CCCC3)nc(-n3ccnc3)n2)cc1	-1.3	5	20*	44	63	-7
CCCCC(c1nnnn1CS(=O)(=O)c1ccc(C)cc1)N1CCN(c2ccccc2)CC1 (centres undefined)	-0.56	-15	96	87	93	-1
Cc1cc(C)c2nc(SCC(=O)N3CC(=O)Nc4ccccc43)c(C#N)cc2c1	-1.2	27	24*	43	63	/
CC(CC(=O)Nc1nncs1)c1ccccc1 (centres undefined)	1.7	0	65	90	100	/
CCOC(=O)c1sc(NC(=O)CSc2nnnn2-c2ccc(C)cc2C)nc1C	-0.59	15	84	25*	100	4
COc1ccccc1N1CCN(Cc2cc(Br)c(O)c3ncccc23)CC1	/	6	20*	32	3.2*	61*
Cc1noc(C)c1CSc1nc2[nH]ncc2c(=O)n1-c1ccccc1	2.2	-6	/	/	/	83*
O=CNc1ccc(S(=O)(=O)NCc2ccccc2)cc1	-0.33	0	94	100	98	/
CCOc1cc(C2NC(=O)NC(C)=C2C(=O)NCc2ccccc2)c(Cl)cc1O (centres undefined)	-0.15	14	101	95	102	/
COc1ccc(-c2ccc(Nc3ccc(C(=O)N4CCOCC4)cc3)nn2)cc1OC	0.04	17	73	94	91	/
COc1ccc(-c2nn(-c3ccccc3)cc2/C=N/N2C(=O)CSC2=S)cc1	-0.86	-8	60	4.0*	59	/
COc1cccc(C(=O)Nc2nnc(-c3cccs3)o2)c1	/	-7	74	68	87	10
SMILES	Pyk2 oligo antag	cytoskel mod	H69AR growth 86K	HUVEC prolif 384	Fibroblast inh	Jurkat tox 60K
C=CCOC(=O)C1=C(C)NC(C)=C(C(=O)OCC=C)C1c1ccc(O)cc1	-3.5*	/	75	76	97	-2
Cc1ccc(C)c(C(=O)COC(=O)c2ccccc2N2C(=O)C3C4CCC(C4)C3C2=O)c1 (centres undefined)	-1.3	-4	/	/	/	/
CCn1c(SCC(=O)Nc2nc(C)c(C)s2)nc2cccnc21	0.2	/	87	107	103	/
COC(=O)C1=C(N)Oc2cc(N(C)C)ccc2C1c1ccccc1OC (centres undefined)	-0.8	-21	/	60	62	75*
COc1ccc2nc3c(cc2c1)c(NC(=O)c1cccs1)nn3CC(C)C	-3.4*	-10	35*	82	73	-12
COCCCNC(=O)c1ccc(Cn2c(=O)c3ccccc3n(Cc3ccccc3C)c2=O)cc1	-0.2	0	19*	59	88	/
COc1ccc(-n2c(COc3ccc(Cl)cc3)nnc2SCc2ccc(C#N)cc2)cc1	-1.5	-6	32*	90	91	/
CC(C)(C)c1nc(N2CCN(C(=O)c3ccco3)CC2)c2nnn(Cc3ccccc3)c2n1	-1.2	-7	11*	76	93	/
CN1CC=C2C(C#N)=C(N)C(C#N)(C#N)C(c3ccsc3)C2C1 (centres undefined)	-0.75	3	60	94	95	/
Cc1cc(C)c(NC(=O)CS(=O)CC(=O)NC2CCCc3ccccc32)c(C)c1 (centres undefined)	0.46	0	82	78	93	/
COc1ccc(Br)cc1C(=O)Nc1ccc(NC(=O)c2ccco2)cc1	-1.7	21	65	100	99	/
CCOC(=O)CN(C(=O)CSc1nnc(COc2ccc(OC)cc2)n1C)c1ccccc1	-0.58	24	96	97	90	-1
O=C(N1CCCC1)C12CCC3CC(CC(C3)C1)C2	0.18	1	82	95	99	/
COc1ccc(-c2nnc3ccc(SCC(=O)N4CCN(c5ccccc5)CC4)nn23)cc1OC	/	/	71	78	96	-1
COc1ccc(N(CC(=O)Nc2ccc(C)cn2)S(=O)(=O)c2c(C)noc2C)cc1	-1.9	-38	98	96	92	13
COc1cc2c(C(=O)N3CCN(c4ccccc4)CC3)c(C)oc2cc1Br	1.2	-2	23*	87	97	/
Cc1nc(NC(=O)c2ccccc2)sc1-c1csc(NCc2ccco2)n1	-0.38	-3	18*	67	88	6
COc1ccc(-n2c(SCC(=O)Nc3sc4c(c3C#N)CCCC4)nnc2-c2ccccc2OC)cc1	-2.4	-15	92	84	104	/
CCn1c(=O)c2c(O)cc(=O)oc2c2ccccc21	0.41	3	/	/	/	/
O=C1NCCCC2c3cc(O)c4ccccc4c3OC12N1CCCCC1 (centres undefined)	/	8	20*	3.4*	106	20
O=c1[nH]c(=O)n(Cc2ccccc2)c2c1C(C(F)(F)F)(C(F)(F)F)N=C(c1ccco1)N2	-3.5*	-2	59	70	72	/
CCC1(C)Cc2c(sc3nc(SC)n(Cc4ccccc4)c(=O)c23)CO1 (centres undefined)	0.62	6	97	123	94	/
CCCCn1c(SCC(=O)Nc2cc(NC(=O)c3ccco3)ccc2C)nc2ccccc2c1=O	-1.7	9	6.8*	31	98	-4
C#CCSc1nc(-c2cccs2)ccc1C#N	-0.94	5	43	57	82	16
CCc1nc2ccccc2c(C(=O)OCC(=O)Nc2cccc(S(=O)(=O)N3CCOCC3)c2)c1C	-4.7*	14	22*	57	76	/
Cc1cccc(NC(=O)CN(c2ccc(C(C)C)cc2)S(=O)(=O)c2c(C)nn(C)c2C)n1	/	1	84	93	96	/
